Measurements reported in ChEMBL document CHEMBL4689842, “EUbOPEN Chemogenomics Library wave 1” (2021).

Tested on: U2OS
Assay: Multiplex assay against U2OS
Assay type: toxicity, cell-based
Settings: human
Procedure, shortened: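 Live cells carried four stains from seeding: Hoechst33342, BioTracker Green Microtubule Cytoskeleton Dye, MitoTracker Red and Annexin V Alexa Fluor 680. They were imaged on a CQ1 microscope at 37°C and 5% CO2 after compound addition. Using CellPathfinder machine-learning gating, cells were split into Hoechst high-intensity objects or normal cells, normal cells into healthy, pyknosed or fragmented nuclei, and pyknosed cells into mitotic or apoptotic; tubulin, mitochondrial-mass and membrane-permeability phenotypes are per cents of healthy-nucleus cells.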

[1] = 12 h, 1 µM, compound concentration 1 uM, replicate 1
[2] = 12 h, 1 µM, compound concentration 1 uM, replicate 2
[3] = 12 h, 10 µM, compound concentration 10 uM, replicate 1
[4] = 12 h, 10 µM, compound concentration 10 uM, replicate 2
[5] = 24 h, 1 µM, compound concentration 1 uM, replicate 1
[6] = 24 h, 1 µM, compound concentration 1 uM, replicate 2
[7] = 24 h, 10 µM, compound concentration 10 uM, replicate 1
[8] = 24 h, 10 µM, compound concentration 10 uM, replicate 2
[9] = 48 h, 1 µM, compound concentration 1 uM, replicate 1
[10] = 48 h, 1 µM, compound concentration 1 uM, replicate 2
[11] = 48 h, 10 µM, compound concentration 10 uM, replicate 1
[12] = 48 h, 10 µM, compound concentration 10 uM, replicate 2

## Cc1c[nH]c2nccc(Oc3c(F)cc(Nc4cc(Cl)nc(N)n4)cc3F)c12 [BAY-549]
[1]
  Population Apoptotic (%): 47%
  Population Fragmented Nuclei (%): 15%
  Population Healthy Nuclei (%): 66%
  Population Hoechst High Intensity Objects (%): 6%
  Population Membrane Permeable-Phenotype (%): 15%
  Population Mitochondria Different-Phenotype (%): 12%
  Population Mitotic Cells (%): 52%
  Population Normal (%): 93%
  Population Pyknosed Nuclei (%): 18%
  Population Tubulin-Different-Phenotype (%): 21%
  Total Cell Count: 200
[2]
  Population Apoptotic (%): 44%
  Population Fragmented Nuclei (%): 12%
  Population Healthy Nuclei (%): 73%
  Population Hoechst High Intensity Objects (%): 5%
  Population Membrane Permeable-Phenotype (%): 4%
  Population Mitochondria Different-Phenotype (%): 6%
  Population Mitotic Cells (%): 55%
  Population Normal (%): 94%
  Population Pyknosed Nuclei (%): 14%
  Population Tubulin-Different-Phenotype (%): 12%
  Total Cell Count: 68
[3]
  Population Apoptotic (%): 48%
  Population Fragmented Nuclei (%): 20%
  Population Healthy Nuclei (%): 59%
  Population Hoechst High Intensity Objects (%): 9%
  Population Membrane Permeable-Phenotype (%): 12%
  Population Mitochondria Different-Phenotype (%): 19%
  Population Mitotic Cells (%): 52%
  Population Normal (%): 90%
  Population Pyknosed Nuclei (%): 20%
  Population Tubulin-Different-Phenotype (%): 16%
  Total Cell Count: 136
[4]
  Population Apoptotic (%): 40%
  Population Fragmented Nuclei (%): 17%
  Population Healthy Nuclei (%): 65%
  Population Hoechst High Intensity Objects (%): 6%
  Population Membrane Permeable-Phenotype (%): 7%
  Population Mitochondria Different-Phenotype (%): 10%
  Population Mitotic Cells (%): 60%
  Population Normal (%): 93%
  Population Pyknosed Nuclei (%): 17%
  Population Tubulin-Different-Phenotype (%): 10%
  Total Cell Count: 62
[5]
  Population Apoptotic (%): 37%
  Population Fragmented Nuclei (%): 13%
  Population Healthy Nuclei (%): 70%
  Population Hoechst High Intensity Objects (%): 3%
  Population Membrane Permeable-Phenotype (%): 9%
  Population Mitochondria Different-Phenotype (%): 10%
  Population Mitotic Cells (%): 62%
  Population Normal (%): 96%
  Population Pyknosed Nuclei (%): 16%
  Population Tubulin-Different-Phenotype (%): 18%
  Total Cell Count: 226
[6]
  Population Apoptotic (%): 46%
  Population Fragmented Nuclei (%): 8%
  Population Healthy Nuclei (%): 71%
  Population Membrane Permeable-Phenotype (%): 5%
  Population Mitochondria Different-Phenotype (%): 7%
  Population Mitotic Cells (%): 53%
  Population Pyknosed Nuclei (%): 20%
  Total Cell Count: 77
[7]
  Population Apoptotic (%): 59%
  Population Fragmented Nuclei (%): 25%
  Population Healthy Nuclei (%): 53%
  Population Hoechst High Intensity Objects (%): 8%
  Population Membrane Permeable-Phenotype (%): 12%
  Population Mitochondria Different-Phenotype (%): 19%
  Population Mitotic Cells (%): 40%
  Population Normal (%): 91%
  Population Pyknosed Nuclei (%): 21%
  Population Tubulin-Different-Phenotype (%): 16%
  Total Cell Count: 135
[8]
  Population Apoptotic (%): 71%
  Population Fragmented Nuclei (%): 12%
  Population Healthy Nuclei (%): 62%
  Population Hoechst High Intensity Objects (%): 5%
  Population Membrane Permeable-Phenotype (%): 11%
  Population Mitochondria Different-Phenotype (%): 20%
  Population Mitotic Cells (%): 28%
  Population Normal (%): 94%
  Population Pyknosed Nuclei (%): 25%
  Population Tubulin-Different-Phenotype (%): 20%
  Total Cell Count: 59
[9]
  Population Apoptotic (%): 60%
  Population Healthy Nuclei (%): 64%
  Population Hoechst High Intensity Objects (%): 2%
  Population Membrane Permeable-Phenotype (%): 8%
  Population Mitochondria Different-Phenotype (%): 13%
  Population Mitotic Cells (%): 39%
  Population Normal (%): 97%
  Population Pyknosed Nuclei (%): 19%
  Population Tubulin-Different-Phenotype (%): 20%
  Total Cell Count: 302
[10]
  Population Apoptotic (%): 66%
  Population Fragmented Nuclei (%): 15%
  Population Healthy Nuclei (%): 73%
  Population Hoechst High Intensity Objects (%): 0%
  Population Membrane Permeable-Phenotype (%): 11%
  Population Mitochondria Different-Phenotype (%): 20%
  Population Mitotic Cells (%): 33%
  Population Normal (%): 99%
  Population Pyknosed Nuclei (%): 11%
  Population Tubulin-Different-Phenotype (%): 28%
  Total Cell Count: 106
[11]
  Population Apoptotic (%): 60%
  Population Fragmented Nuclei (%): 34%
  Population Healthy Nuclei (%): 41%
  Population Hoechst High Intensity Objects (%): 5%
  Population Membrane Permeable-Phenotype (%): 17%
  Population Mitochondria Different-Phenotype (%): 46%
  Population Mitotic Cells (%): 40%
  Population Normal (%): 94%
  Population Pyknosed Nuclei (%): 24%
  Population Tubulin-Different-Phenotype (%): 19%
  Total Cell Count: 132
[12]
  Population Apoptotic (%): 76%
  Population Fragmented Nuclei (%): 12%
  Population Healthy Nuclei (%): 63%
  Population Hoechst High Intensity Objects (%): 8%
  Population Membrane Permeable-Phenotype (%): 25%
  Population Mitochondria Different-Phenotype (%): 51%
  Population Mitotic Cells (%): 23%
  Population Normal (%): 91%
  Population Pyknosed Nuclei (%): 23%
  Population Tubulin-Different-Phenotype (%): 28%
  Total Cell Count: 60

## COc1ccc(-c2ccc3ncc4c(c3c2)n(-c2ccc(N3CCNCC3)c(C(F)(F)F)c2)c(=O)n4C)cn1.O=C(O)/C=C\C(=O)O [BGT-226]
[1]
  Population Apoptotic (%): 86%
  Population Fragmented Nuclei (%): 50%
  Population Healthy Nuclei (%): 10%
  Population Hoechst High Intensity Objects (%): 14%
  Population Membrane Permeable-Phenotype (%): 58%
  Population Mitotic Cells (%): 13%
  Population Normal (%): 85%
  Population Pyknosed Nuclei (%): 38%
  Total Cell Count: 182
[2]
  Population Apoptotic (%): 81%
  Population Fragmented Nuclei (%): 24%
  Population Healthy Nuclei (%): 45%
  Population Hoechst High Intensity Objects (%): 17%
  Population Membrane Permeable-Phenotype (%): 70%
  Population Mitochondria Different-Phenotype (%): 94%
  Population Mitotic Cells (%): 18%
  Population Normal (%): 82%
  Population Pyknosed Nuclei (%): 29%
  Population Tubulin-Different-Phenotype (%): 94%
  Total Cell Count: 45
[3]
  Population Apoptotic (%): 97%
  Population Fragmented Nuclei (%): 33%
  Population Healthy Nuclei (%): 1%
  Population Hoechst High Intensity Objects (%): 13%
  Population Membrane Permeable-Phenotype (%): 50%
  Population Mitochondria Different-Phenotype (%): 50%
  Population Mitotic Cells (%): 2%
  Population Normal (%): 86%
  Population Pyknosed Nuclei (%): 65%
  Population Tubulin-Different-Phenotype (%): 50%
  Total Cell Count: 258
[4]
  Population Apoptotic (%): 100%
  Population Fragmented Nuclei (%): 70%
  Population Healthy Nuclei (%): 9%
  Population Hoechst High Intensity Objects (%): 62%
  Population Membrane Permeable-Phenotype (%): 24%
  Population Mitochondria Different-Phenotype (%): 32%
  Population Mitotic Cells (%): 0%
  Population Normal (%): 37%
  Population Pyknosed Nuclei (%): 19%
  Population Tubulin-Different-Phenotype (%): 24%
  Total Cell Count: 675
[5]
  Population Apoptotic (%): 98%
  Population Fragmented Nuclei (%): 47%
  Population Healthy Nuclei (%): 5%
  Population Hoechst High Intensity Objects (%): 14%
  Population Membrane Permeable-Phenotype (%): 75%
  Population Mitochondria Different-Phenotype (%): 87%
  Population Mitotic Cells (%): 1%
  Population Normal (%): 85%
  Population Pyknosed Nuclei (%): 47%
  Population Tubulin-Different-Phenotype (%): 75%
  Total Cell Count: 181
[6]
  Population Apoptotic (%): 83%
  Population Fragmented Nuclei (%): 20%
  Population Healthy Nuclei (%): 40%
  Population Hoechst High Intensity Objects (%): 30%
  Population Membrane Permeable-Phenotype (%): 66%
  Population Mitochondria Different-Phenotype (%): 91%
  Population Mitotic Cells (%): 16%
  Population Normal (%): 69%
  Population Pyknosed Nuclei (%): 40%
  Population Tubulin-Different-Phenotype (%): 91%
  Total Cell Count: 43
[7]
  Population Apoptotic (%): 97%
  Population Fragmented Nuclei (%): 39%
  Population Healthy Nuclei (%): 0%
  Population Hoechst High Intensity Objects (%): 15%
  Population Membrane Permeable-Phenotype (%): 100%
  Population Mitochondria Different-Phenotype (%): 100%
  Population Mitotic Cells (%): 2%
  Population Normal (%): 84%
  Population Pyknosed Nuclei (%): 59%
  Population Tubulin-Different-Phenotype (%): 100%
  Total Cell Count: 269
[8]
  Population Apoptotic (%): 100%
  Population Fragmented Nuclei (%): 79%
  Population Healthy Nuclei (%): 10%
  Population Hoechst High Intensity Objects (%): 64%
  Population Membrane Permeable-Phenotype (%): 69%
  Population Mitochondria Different-Phenotype (%): 60%
  Population Mitotic Cells (%): 0%
  Population Normal (%): 35%
  Population Pyknosed Nuclei (%): 9%
  Population Tubulin-Different-Phenotype (%): 60%
  Total Cell Count: 614
[9]
  Population Fragmented Nuclei (%): 45%
  Population Healthy Nuclei (%): 3%
  Population Hoechst High Intensity Objects (%): 22%
  Population Membrane Permeable-Phenotype (%): 80%
  Population Mitochondria Different-Phenotype (%): 80%
  Population Normal (%): 77%
  Population Pyknosed Nuclei (%): 50%
  Population Tubulin-Different-Phenotype (%): 80%
  Total Cell Count: 185
[10]
  Population Apoptotic (%): 100%
  Population Fragmented Nuclei (%): 25%
  Population Healthy Nuclei (%): 35%
  Population Hoechst High Intensity Objects (%): 34%
  Population Membrane Permeable-Phenotype (%): 90%
  Population Mitochondria Different-Phenotype (%): 90%
  Population Mitotic Cells (%): 0%
  Population Normal (%): 65%
  Population Pyknosed Nuclei (%): 39%
  Population Tubulin-Different-Phenotype (%): 90%
  Total Cell Count: 43
[11]
  Population Apoptotic (%): 97%
  Population Fragmented Nuclei (%): 40%
  Population Healthy Nuclei (%): 3%
  Population Hoechst High Intensity Objects (%): 18%
  Population Membrane Permeable-Phenotype (%): 71%
  Population Mitochondria Different-Phenotype (%): 85%
  Population Mitotic Cells (%): 2%
  Population Normal (%): 81%
  Population Pyknosed Nuclei (%): 55%
  Population Tubulin-Different-Phenotype (%): 85%
  Total Cell Count: 260
[12]
  Population Apoptotic (%): 100%
  Population Fragmented Nuclei (%): 85%
  Population Healthy Nuclei (%): 12%
  Population Hoechst High Intensity Objects (%): 67%
  Population Membrane Permeable-Phenotype (%): 81%
  Population Mitochondria Different-Phenotype (%): 72%
  Population Mitotic Cells (%): 0%
  Population Normal (%): 32%
  Population Pyknosed Nuclei (%): 1%
  Population Tubulin-Different-Phenotype (%): 72%
  Total Cell Count: 534
